Assay results collected from several papers.
Organism: Staphylococcus aureus
Effect on: microbial growth

CCCCCCCCN=c1ccn(CCCCCCCCCCn2ccc(=NCCCCCCCC)cc2)cc1 — MIC (MRSA USA300; drug-resistant strain): 0.5 µM
Cc1ccc2[nH]nc(-c3nnc(Nc4cc(Cl)cc(Br)c4)s3)c2c1 — MIC (ATCC29213): 204 µg/mL
CN[C@H](CC(C)C)C(=O)N[C@H]1C(=O)N[C@@H](CC(N)=O)C(=O)N[C@H]2C(=O)N[C@H]3C(=O)N[C@H](C(=O)N[C@H](C(=O)O)c4cc(O)cc(O)c4-c4cc3ccc4O)[C@H](O)c3ccc(c(Cl)c3)Oc3cc2cc(c3O[C@@H]2O[C@H](CO)[C@@H](O)[C@H](O)[C@H]2O[C@H]2C[C@](C)(N)[C@H](O)[C@H](C)O2)Oc2ccc(cc2Cl)[C@H]1O — MIC (broth dilution; MRSA): 0.67 µM
CCCCCCC#Cc1cncc(-c2nnc(SCc3cc(C(F)(F)F)cc(C(F)(F)F)c3)n2CCCN)c1 — MIC (broth dilution; MRSA): 4 µg/mL
Cc1cc(O)cc(Nc2nnc(-c3n[nH]c4ccc(C)cc34)s2)c1 — MIC (ATCC29213): 87.6 µg/mL
C=C[C@]1(C)C[C@@H](OC(=O)CS[C@@H]2C[C@H]3CC[C@@H](C2)N3C)[C@]2(C)[C@H](C)CC[C@]3(CCC(=O)[C@H]32)[C@@H](C)[C@@H]1O — MIC (agar dilution; ATCC43300): 0.0625 µg/mL
CC(=O)c1ccc2cc(S(=O)(=O)NCc3ccccc3)ccc2c1 — MIC (broth dilution; ATCC25923): 40000 µg/mL
CCCCCCCCCCCC[N+](C)(C)Cc1ccccc1 — MIC (ATCC33591 MRSA; drug-resistant strain): 32 µM
CC1(C)S[C@@H]2[C@H](NC(=O)[C@H](N)c3ccccc3)C(=O)N2[C@H]1C(=O)O — MIC (agar dilution; ATCC43300): > 128 µg/mL
COc1ccc(N2N=C(C(C)=O)SC2=C(C#N)C(=O)c2ccc(Nc3cnccn3)cc2)cc1 — MIC (broth dilution; ATCC25923): 6.25 µg/mL
CCCCCCC#Cc1cncc(-c2nnc(SCc3cc([N+](=O)[O-])cc([N+](=O)[O-])c3)n2C2CCNCC2)c1 — MIC (broth dilution; MRSA): 8 µg/mL
COc1cccc(OC)c1C(=O)N[C@@H]1C(=O)N2[C@@H]1SC(C)(C)[C@@H]2C(=O)O — MIC (broth dilution; USA300): > 64 µg/mL
CC(=O)NC[C@H]1CN(c2ccc(N3CCOCC3)c(F)c2)C(=O)O1 — MIC (agar dilution; ATCC25923): 1 µg/mL
CCCCCCC#Cc1cncc(-c2nnc(SCc3cc([N+](=O)[O-])cc([N+](=O)[O-])c3)n2CCCN)c1 — MIC (broth dilution; ATCC29213): 8 µg/mL
CC[C@H]1OC(=O)[C@H](C)[C@@H](O[C@H]2C[C@@](C)(OC)[C@@H](O)[C@H](C)O2)[C@H](C)[C@@H](O[C@@H]2O[C@H](C)C[C@H](N(C)C)[C@H]2O)[C@](C)(O)C[C@@H](C)CN(C)[C@H](C)[C@@H](O)[C@]1(C)O — MIC (broth dilution; USA300): > 64 µg/mL
c1ccc(CSc2nc3ccccc3cc2CNCc2ccc(N3CCCCC3)cc2)cc1 — MIC (broth dilution): > 128 µg/mL
Cc1ccc2[nH]nc(-c3nnc(Nc4ccc(Cl)cc4)s3)c2c1 — MIC (ATCC29213): 44.5 µg/mL
CC1(C)S[C@@H]2[C@H](NC(=O)[C@H](N)c3ccc(O)cc3)C(=O)N2[C@H]1C(=O)O — MIC (broth dilution; USA300): 64 µg/mL
N#CC(C#N)=C1SC(C(=O)c2ccc(Nc3cnccn3)cc2)=NN1c1ccc([N+](=O)[O-])cc1 — MIC (broth dilution; ATCC25923): 3.12 µg/mL
CN1CCN(CCNCc2cc3cc(-c4ccccc4)ccc3nc2SCc2ccccc2)CC1 — MIC (broth dilution): 8 µg/mL
O=C(N[C@H](CO)[C@H](O)c1ccc([N+](=O)[O-])cc1)C(Cl)Cl — MIC (broth dilution; ATCC25923): 6.25 µg/mL
Cc1ccc2[nH]nc(-c3nnc(Nc4ccc(Cl)c(Br)c4)s3)c2c1 — MIC (ATCC29213): 204 µg/mL
CC1(C)S[C@@H]2[C@H](NC(=O)[C@H](N)c3ccccc3)C(=O)N2[C@H]1C(=O)O — MIC (broth dilution; ATCC25923; 12 h): 0.13 µg/mL
CCCCCCC#Cc1cncc(-c2nnc(SCc3cc([N+](=O)[O-])cc([N+](=O)[O-])c3)n2CCOC2OC(CN)C(O)C2O)c1 (stereo not drawn) — MIC (broth dilution; ATCC29213): > 64 µg/mL
COc1cc2cc(CNCCN3CCN(C)CC3)c(SCc3ccccc3)nc2c(OC)c1OC — MIC (broth dilution): 128 µg/mL
O=C1/C(=C/c2ccc3ccccc3c2O)NC(=S)N1c1ccccc1 — MIC (broth dilution; ATCC6538): 22 µg/mL
CCCCCCC#Cc1cncc(-c2nnc(SCc3ccc([N+](=O)[O-])cc3)n2CCCN)c1 — MIC (broth dilution; MRSA): 8 µg/mL
c1ccc(CSc2nc3ccc(-c4ccccc4)cc3cc2CNCCC2CCN(C3CCCC3)CC2)cc1 — MIC (broth dilution): 8 µg/mL
CC(=O)NC[C@H]1CN(c2ccc(N3CCOCC3)c(F)c2)C(=O)O1 — MIC (broth dilution; USA300): 1 µg/mL
COc1c(N2C[C@@H]3CCCN[C@@H]3C2)c(F)cc2c(=O)c(C(=O)O)cn(C3CC3)c12 — MIC (agar dilution; ATCC43300): 0.5 µg/mL
C[C@H]1COc2c(N3CCN(C)CC3)c(F)cc3c(=O)c(C(=O)O)cn1c23 — MIC (broth dilution; ATCCBAA44; 18 h): 50 µM
CN1CCN(CCNCc2cc3ccccc3nc2SCc2ccccc2)CC1 — MIC (broth dilution): 64 µg/mL
C[C@@H](O)[C@H]1C(=O)N2C(C(=O)O)=C(S[C@@H]3CN[C@H](C(=O)N(C)C)C3)[C@H](C)[C@H]12 — MIC (ATCC29213 MSSA; drug-resistant strain): 0.06 µg/mL
CN[C@H](CC(C)C)C(=O)N[C@H]1C(=O)N[C@@H](CC(N)=O)C(=O)N[C@H]2C(=O)N[C@H]3C(=O)N[C@H](C(=O)N[C@H](C(=O)O)c4cc(O)cc(O)c4-c4cc3ccc4O)[C@H](O)c3ccc(c(Cl)c3)Oc3cc2cc(c3O[C@@H]2O[C@H](CO)[C@@H](O)[C@H](O)[C@H]2O[C@H]2C[C@](C)(N)[C@H](O)[C@H](C)O2)Oc2ccc(cc2Cl)[C@H]1O — MIC (MRSA): 0.5 µg/mL
CC[C@H]1OC(=O)[C@H](C)[C@@H](O[C@H]2C[C@@](C)(OC)[C@@H](O)[C@H](C)O2)[C@H](C)[C@@H](O[C@@H]2O[C@H](C)C[C@H](N(C)C)[C@H]2O)[C@](C)(O)C[C@@H](C)C(=O)[C@H](C)[C@@H](O)[C@]1(C)O — MIC (broth dilution; ATCCBAA44 BAA44): > 64 µg/mL
CC[C@H]1OC(=O)[C@H](C)[C@@H](O[C@H]2C[C@@](C)(OC)[C@@H](O)[C@H](C)O2)[C@H](C)[C@@H](O[C@@H]2O[C@H](C)C[C@H](N(C)C)[C@H]2O)[C@](C)(O)C[C@@H](C)/C(=N\OCOCCOC)[C@H](C)[C@@H](O)[C@]1(C)O — MIC (agar dilution; ATCC43300): 16 µg/mL
N=c1sc(C(=O)c2ccc(Nc3cnccn3)cc2)nn1-c1ccccc1 — MIC (broth dilution; ATCC25923): 50 µg/mL
Cc1ccc2[nH]nc(-c3nnc(Nc4ccc(C(F)(F)F)cc4)s3)c2c1 — MIC (ATCC29213): 14.4 µg/mL
[H]/N=C(\N/C(=N/[H])NCCCCCCNC(=N)NC(=N)Nc1ccc(Cl)cc1)Nc1ccc(Cl)cc1 — MIC (MSSA): 0.5 µM
